Reference: ChEMBL document CHEMBL1134050, “Phenyl benzenesulfonamides are novel and selective 5-HT6 antagonists: identification of N-(2,5-dibromo-3-fluorophenyl)-4-methoxy-3-piperazin-1-ylbenzenesulfonamide (SB-357134)” (Bioorg Med Chem Lett, 2001)

Assays:
[1] = molecular target: 5-hydroxytryptamine receptor 2A (Homo sapiens, UniProt P28223); assay: Compound was evaluated for binding affinity against human cloned 5-hydroxytryptamine 2A receptor in HEK 293 cells using [3H]ketanserin as the radioligand; assay type: cell-based, HEK293
[2] = molecular target: T1, 5-hydroxytryptamine receptor 1A (Homo sapiens, UniProt P08908); assay: Compound was evaluated for binding affinity against human cloned 5-hydroxytryptamine 1A receptor in HEK 293 cells using [3H]8-OH-DPAT as the radioligand; assay type: cell-based, HEK293
T1 sequence (P08908 whole entry): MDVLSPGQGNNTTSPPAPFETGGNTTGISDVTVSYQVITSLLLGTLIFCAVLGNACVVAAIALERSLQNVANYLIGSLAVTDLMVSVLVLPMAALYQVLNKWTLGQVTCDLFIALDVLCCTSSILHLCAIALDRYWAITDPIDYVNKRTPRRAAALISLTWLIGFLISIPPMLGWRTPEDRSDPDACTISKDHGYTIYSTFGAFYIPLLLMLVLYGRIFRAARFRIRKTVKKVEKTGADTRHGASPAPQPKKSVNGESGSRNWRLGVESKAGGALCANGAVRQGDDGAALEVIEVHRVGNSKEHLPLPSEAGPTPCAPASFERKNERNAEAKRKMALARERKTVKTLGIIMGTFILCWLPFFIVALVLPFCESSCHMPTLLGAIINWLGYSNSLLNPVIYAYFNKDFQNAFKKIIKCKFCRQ
Method in brief: (§1)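 Radioligand binding to human cloned receptors: 5-HT1A in HEK 293 cells with [3H]-8-OH-DPAT; 5-HT1B and 5-HT1E in CHO cells with [3H]-5-HT; 5-HT2B in HEK 293 cells with [3H]-5-HT; D2 and D3 in CHO cells with [125I]-iodosulpride. Values are the mean of at least two determinations, each within 0.2 log unit of the mean.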

[3] = molecular target: 5-hydroxytryptamine receptor 1E (Homo sapiens, UniProt P28566); assay: Compound was evaluated for binding affinity against human cloned 5-hydroxytryptamine 1E receptor in CHO cells using [3H]5-HT as the radioligand; assay type: cell-based; method in brief: as §1
D(2) dopamine receptor = D(2) dopamine receptor (Homo sapiens, UniProt P14416); assay: Compound was evaluated for binding affinity against Dopamine receptor D2 in CHO cells using [125I]iodosulpiride as the radioligand; assay type: cell-based; method in brief: as §1
[4] = Plasma Clearance measured at steady-state following iv infusion at 0.6 mg/kg/h in rats; assay type: ADME, organism-based; set-up: route intravenous; details: rat, 0.6 mg/kg/h infusion
[5] = Bioavailability in rat (dose 10 mg/kg in 10% Encapsin and 2% DMSO p.o.); details: in vivo, po
[6] = molecular target: 5-hydroxytryptamine receptor 7 (Homo sapiens, UniProt P34969); assay: Displacement of [3H]-5-CT from human 5-hydroxytryptamine 7 receptor expressed in HEK-293 cells; assay type: cell-based, HEK293
[7] = molecular target: T2, Alpha-1B adrenergic receptor (Homo sapiens, UniProt P35368); assay: Compound was evaluated for binding affinity against Alpha-1B adrenergic receptor
T2 sequence (P35368 whole entry): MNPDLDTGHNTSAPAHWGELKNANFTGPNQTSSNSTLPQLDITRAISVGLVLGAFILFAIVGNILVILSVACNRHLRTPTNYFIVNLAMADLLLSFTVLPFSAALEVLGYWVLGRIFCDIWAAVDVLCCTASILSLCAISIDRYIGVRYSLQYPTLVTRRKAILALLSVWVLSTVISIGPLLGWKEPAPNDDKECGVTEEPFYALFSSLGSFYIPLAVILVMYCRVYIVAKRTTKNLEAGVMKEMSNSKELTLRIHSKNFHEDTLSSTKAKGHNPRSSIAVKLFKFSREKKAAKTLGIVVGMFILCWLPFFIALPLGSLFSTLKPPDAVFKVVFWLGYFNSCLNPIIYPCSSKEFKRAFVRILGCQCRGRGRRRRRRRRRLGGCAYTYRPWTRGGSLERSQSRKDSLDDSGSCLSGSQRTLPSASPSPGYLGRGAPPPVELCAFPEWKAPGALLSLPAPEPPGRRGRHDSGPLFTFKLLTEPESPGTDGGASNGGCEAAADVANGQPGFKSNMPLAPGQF

D(3) dopamine receptor = D(3) dopamine receptor (Homo sapiens, UniProt P35462); assay: Compound was evaluated for binding affinity against Dopamine receptor D3 in CHO cells using [125I]iodosulpiride as the radioligand; assay type: cell-based; method in brief: as §1
[8] = molecular target: 5-hydroxytryptamine receptor 4 (Homo sapiens, UniProt Q13639); assay: Compound was evaluated for the binding affinity against human cloned 5-hydroxytryptamine 4 receptor in HeLa cells using [3H]-LSD as the radioligand; assay type: cell-based
[9] = molecular target: T3, 5-hydroxytryptamine receptor 2C (Homo sapiens, UniProt P28335); assay: Compound was evaluated for binding affinity against human cloned 5-hydroxytryptamine 2C receptor in HEK 293 cells using [3H]mesulergine as the radioligand; assay type: cell-based, HEK293
T3 sequence (P28335 whole entry): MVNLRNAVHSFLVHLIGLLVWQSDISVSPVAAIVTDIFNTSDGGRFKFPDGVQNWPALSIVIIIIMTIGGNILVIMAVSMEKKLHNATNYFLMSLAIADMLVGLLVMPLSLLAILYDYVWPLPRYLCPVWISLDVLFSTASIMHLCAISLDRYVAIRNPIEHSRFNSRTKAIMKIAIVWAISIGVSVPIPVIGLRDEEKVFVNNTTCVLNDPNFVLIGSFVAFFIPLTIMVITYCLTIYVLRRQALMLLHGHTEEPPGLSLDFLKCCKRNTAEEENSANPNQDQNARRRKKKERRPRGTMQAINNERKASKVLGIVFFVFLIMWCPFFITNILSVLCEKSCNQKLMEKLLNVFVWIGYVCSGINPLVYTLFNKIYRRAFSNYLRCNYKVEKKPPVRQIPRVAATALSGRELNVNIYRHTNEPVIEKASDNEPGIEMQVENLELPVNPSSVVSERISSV

[10] = molecular target: 5-hydroxytryptamine receptor 1D (Homo sapiens, UniProt P28221); assay: Compound was evaluated for binding affinity against human cloned 5-hydroxytryptamine 1D receptor in CHO cells using [3H]5-HT as the radioligand; assay type: cell-based
[11] = molecular target: T4, 5-hydroxytryptamine receptor 1F (Homo sapiens, UniProt P30939); assay: Compound was evaluated for binding affinity against human cloned 5-hydroxytryptamine 1F receptor in CHO cells using [3H]-5-HT as the radioligand; assay type: cell-based
T4 sequence (P30939 whole entry): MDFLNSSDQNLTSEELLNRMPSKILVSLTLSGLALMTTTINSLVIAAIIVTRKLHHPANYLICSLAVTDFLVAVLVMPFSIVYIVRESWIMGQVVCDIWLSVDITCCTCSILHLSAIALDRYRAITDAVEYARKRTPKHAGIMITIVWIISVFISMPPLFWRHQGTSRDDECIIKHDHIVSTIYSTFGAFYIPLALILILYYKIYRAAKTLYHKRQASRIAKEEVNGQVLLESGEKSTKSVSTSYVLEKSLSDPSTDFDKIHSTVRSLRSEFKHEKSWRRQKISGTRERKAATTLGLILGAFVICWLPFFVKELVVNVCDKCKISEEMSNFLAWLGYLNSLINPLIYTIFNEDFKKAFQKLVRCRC

[12] = molecular target: 5-hydroxytryptamine receptor 2B (Homo sapiens, UniProt P41595); assay: Compound was evaluated for binding affinity against human cloned 5-HT2B receptor in HEK 293 cells using [3H]5-HT as the radioligand; assay type: cell-based, HEK293; method in brief: as §1
[13] = molecular target: 5-hydroxytryptamine receptor 1B (Homo sapiens, UniProt P28222); assay: Compound was evaluated for binding affinity against human cloned 5-hydroxytryptamine 1B receptor in CHO cells using [3H]5-HT as the radioligand; assay type: cell-based; method in brief: as §1
[14] = Bioavailability was determined upon 10 mg/kg in 1% methylcellulose peroral administration in rats; assay type: ADME, organism-based; details: rat, in vivo, po
Method in brief: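 Rats were given 10 mg/kg orally as a suspension in 1% methylcellulose (v/v) aq (n=3). Blood drug levels were determined by LC/MS/MS, and AUC/dose and bioavailability were derived from them.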

Rattus norvegicus [15] = species on record: Rattus norvegicus; assay: Blood: Brain distribution ratio is determined in rat; assay type: ADME, organism-based
Method in brief: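 Rats received iv infusion for 8 h, and the brain:blood ratio was taken at steady state.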

Rattus norvegicus [16] = assay: Pharmacokinetic property( plasma concentration) was determined upon 10 mg/kg in 1% methylcellulose peroral administration in rats; assay type: ADME, organism-based; set-up: dose 10 mg/kg, route oral; details: in vivo, po
[17] = molecular target: 5-hydroxytryptamine receptor 6 (Homo sapiens, UniProt P50406); assay: Binding affinity against human 5-hydroxytryptamine 6 receptor
Chain of 5-hydroxytryptamine receptor 6 (P50406 whole entry): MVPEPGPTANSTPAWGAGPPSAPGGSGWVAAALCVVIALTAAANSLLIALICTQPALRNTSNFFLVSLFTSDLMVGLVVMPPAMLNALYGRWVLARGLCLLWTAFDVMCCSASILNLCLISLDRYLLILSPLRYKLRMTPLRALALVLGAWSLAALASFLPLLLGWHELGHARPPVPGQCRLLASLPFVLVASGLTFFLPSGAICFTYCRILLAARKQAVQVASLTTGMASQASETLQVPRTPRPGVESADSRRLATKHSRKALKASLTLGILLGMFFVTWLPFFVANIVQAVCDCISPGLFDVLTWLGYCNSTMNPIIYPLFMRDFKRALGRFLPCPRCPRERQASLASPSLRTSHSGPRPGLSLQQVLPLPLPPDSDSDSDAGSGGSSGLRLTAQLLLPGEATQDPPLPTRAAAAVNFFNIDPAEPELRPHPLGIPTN

Chain of D(2) dopamine receptor (P14416 whole entry, the tested form may be a part): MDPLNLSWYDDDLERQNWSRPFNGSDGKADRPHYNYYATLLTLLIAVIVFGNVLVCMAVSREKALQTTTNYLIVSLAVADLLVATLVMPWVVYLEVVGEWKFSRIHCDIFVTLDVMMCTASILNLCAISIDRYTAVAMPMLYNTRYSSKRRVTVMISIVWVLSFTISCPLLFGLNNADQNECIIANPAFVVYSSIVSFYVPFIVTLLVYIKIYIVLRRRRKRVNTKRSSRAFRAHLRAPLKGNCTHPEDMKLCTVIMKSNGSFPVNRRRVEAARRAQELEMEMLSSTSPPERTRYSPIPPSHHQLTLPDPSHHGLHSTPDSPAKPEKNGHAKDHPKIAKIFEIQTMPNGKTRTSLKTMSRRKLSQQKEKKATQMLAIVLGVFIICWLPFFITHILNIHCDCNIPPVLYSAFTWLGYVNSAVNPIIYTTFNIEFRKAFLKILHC
Chain of 5-hydroxytryptamine receptor 7 (P34969 whole entry): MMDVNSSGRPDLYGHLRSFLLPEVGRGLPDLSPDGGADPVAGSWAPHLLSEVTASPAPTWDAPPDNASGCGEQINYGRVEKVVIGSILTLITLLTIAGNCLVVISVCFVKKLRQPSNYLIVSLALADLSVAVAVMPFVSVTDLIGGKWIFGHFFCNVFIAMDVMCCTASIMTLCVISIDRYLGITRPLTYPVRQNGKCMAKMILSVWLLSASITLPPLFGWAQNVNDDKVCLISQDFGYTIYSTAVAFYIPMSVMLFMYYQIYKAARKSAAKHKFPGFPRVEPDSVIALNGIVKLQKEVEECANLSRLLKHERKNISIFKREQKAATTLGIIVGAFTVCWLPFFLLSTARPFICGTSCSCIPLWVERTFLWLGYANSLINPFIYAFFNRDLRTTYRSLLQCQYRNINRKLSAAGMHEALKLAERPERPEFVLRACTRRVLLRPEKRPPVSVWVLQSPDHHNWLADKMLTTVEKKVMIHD
Chain of 5-hydroxytryptamine receptor 1D (P28221 whole entry): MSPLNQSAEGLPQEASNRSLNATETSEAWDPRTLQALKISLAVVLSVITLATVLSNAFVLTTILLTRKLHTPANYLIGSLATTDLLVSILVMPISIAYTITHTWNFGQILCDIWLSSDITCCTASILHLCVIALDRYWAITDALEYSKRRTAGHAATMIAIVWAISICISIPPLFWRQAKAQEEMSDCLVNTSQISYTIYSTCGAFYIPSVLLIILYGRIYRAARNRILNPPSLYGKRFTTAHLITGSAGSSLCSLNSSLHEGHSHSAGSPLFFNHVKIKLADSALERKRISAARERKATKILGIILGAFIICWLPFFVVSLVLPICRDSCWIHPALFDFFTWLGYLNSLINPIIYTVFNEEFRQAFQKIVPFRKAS
Chain of 5-hydroxytryptamine receptor 1B (P28222 whole entry): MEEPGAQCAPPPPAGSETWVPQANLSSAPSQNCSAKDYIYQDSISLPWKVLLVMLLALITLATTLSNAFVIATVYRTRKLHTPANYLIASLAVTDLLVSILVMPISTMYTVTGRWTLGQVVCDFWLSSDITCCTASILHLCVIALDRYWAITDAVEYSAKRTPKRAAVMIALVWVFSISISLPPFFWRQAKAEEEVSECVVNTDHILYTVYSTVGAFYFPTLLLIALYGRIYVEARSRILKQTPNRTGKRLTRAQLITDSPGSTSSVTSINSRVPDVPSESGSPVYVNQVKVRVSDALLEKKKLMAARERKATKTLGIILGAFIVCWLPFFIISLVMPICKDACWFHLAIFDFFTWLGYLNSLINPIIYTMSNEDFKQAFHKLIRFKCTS
Chain of 5-hydroxytryptamine receptor 1E (P28566 whole entry): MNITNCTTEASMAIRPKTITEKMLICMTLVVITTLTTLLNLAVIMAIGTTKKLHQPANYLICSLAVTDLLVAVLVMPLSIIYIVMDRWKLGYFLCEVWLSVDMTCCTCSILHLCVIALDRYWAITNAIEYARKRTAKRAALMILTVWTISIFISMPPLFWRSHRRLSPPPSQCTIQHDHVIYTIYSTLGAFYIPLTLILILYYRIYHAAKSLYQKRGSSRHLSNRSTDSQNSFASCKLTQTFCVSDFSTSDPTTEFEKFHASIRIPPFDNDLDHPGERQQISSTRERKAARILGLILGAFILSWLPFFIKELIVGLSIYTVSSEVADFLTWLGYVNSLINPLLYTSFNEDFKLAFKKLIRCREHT
Chain of 5-hydroxytryptamine receptor 4 (Q13639 whole entry): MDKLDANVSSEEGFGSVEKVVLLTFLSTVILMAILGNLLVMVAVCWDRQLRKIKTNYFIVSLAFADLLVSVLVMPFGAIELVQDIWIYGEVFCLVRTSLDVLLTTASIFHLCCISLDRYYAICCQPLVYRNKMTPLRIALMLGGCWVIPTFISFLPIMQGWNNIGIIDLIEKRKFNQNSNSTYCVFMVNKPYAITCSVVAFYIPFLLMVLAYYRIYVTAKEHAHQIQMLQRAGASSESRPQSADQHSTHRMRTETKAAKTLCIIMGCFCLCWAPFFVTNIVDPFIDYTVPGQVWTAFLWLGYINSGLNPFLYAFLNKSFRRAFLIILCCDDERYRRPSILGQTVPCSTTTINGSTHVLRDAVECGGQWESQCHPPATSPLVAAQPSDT
Chain of 5-hydroxytryptamine receptor 2A (P28223 whole entry): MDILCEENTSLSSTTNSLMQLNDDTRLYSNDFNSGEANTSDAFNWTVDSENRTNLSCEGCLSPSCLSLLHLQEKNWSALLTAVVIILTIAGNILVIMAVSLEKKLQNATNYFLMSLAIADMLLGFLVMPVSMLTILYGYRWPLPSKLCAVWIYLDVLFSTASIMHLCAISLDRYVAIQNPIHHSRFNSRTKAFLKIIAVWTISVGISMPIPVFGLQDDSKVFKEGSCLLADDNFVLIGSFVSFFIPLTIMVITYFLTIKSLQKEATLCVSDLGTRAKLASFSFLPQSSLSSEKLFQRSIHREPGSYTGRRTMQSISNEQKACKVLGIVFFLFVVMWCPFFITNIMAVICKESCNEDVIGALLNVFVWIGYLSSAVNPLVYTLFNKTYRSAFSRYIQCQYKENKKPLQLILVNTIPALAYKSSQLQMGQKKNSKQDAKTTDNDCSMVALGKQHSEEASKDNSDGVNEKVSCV
Chain of 5-hydroxytryptamine receptor 2B (P41595 whole entry): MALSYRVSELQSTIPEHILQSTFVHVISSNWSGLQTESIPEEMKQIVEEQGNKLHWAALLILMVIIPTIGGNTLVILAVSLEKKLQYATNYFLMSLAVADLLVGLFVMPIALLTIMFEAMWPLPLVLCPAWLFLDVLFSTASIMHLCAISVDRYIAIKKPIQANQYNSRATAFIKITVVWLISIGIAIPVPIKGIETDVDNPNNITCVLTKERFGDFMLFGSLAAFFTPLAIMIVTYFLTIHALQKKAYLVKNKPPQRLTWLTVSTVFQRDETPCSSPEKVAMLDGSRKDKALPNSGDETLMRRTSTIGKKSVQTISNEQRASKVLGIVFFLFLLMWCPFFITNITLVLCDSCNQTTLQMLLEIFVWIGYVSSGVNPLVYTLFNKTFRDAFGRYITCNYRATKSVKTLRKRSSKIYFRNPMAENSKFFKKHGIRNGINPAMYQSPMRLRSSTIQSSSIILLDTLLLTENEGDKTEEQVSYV
Chain of D(3) dopamine receptor (P35462 whole entry): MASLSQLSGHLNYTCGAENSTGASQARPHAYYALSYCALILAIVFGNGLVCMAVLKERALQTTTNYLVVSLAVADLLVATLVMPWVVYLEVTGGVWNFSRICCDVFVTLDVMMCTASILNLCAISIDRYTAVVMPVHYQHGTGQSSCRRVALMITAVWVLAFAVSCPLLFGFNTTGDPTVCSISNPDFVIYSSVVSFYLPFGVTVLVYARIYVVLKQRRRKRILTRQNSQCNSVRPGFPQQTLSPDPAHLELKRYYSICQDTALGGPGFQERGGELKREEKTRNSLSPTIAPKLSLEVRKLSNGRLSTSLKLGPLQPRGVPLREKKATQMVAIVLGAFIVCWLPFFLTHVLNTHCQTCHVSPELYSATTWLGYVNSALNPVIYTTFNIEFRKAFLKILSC

SMILES	Ki [1] [µM]	Ki [2] [µM]	Ki [3] [µM]	Ki (D(2) dopamine receptor) [µM]	clearance [4] [mL/min/kg]	bioavailability [5] [%]	Ki [6] [µM]	Ki [7] [µM]	Ki (D(3) dopamine receptor) [µM]	Ki [8] [µM]	Ki [9] [µM]	Ki [10] [µM]	Ki [11] [µM]	Ki [12] [µM]	Ki [13] [µM]	bioavailability [14] [%]	Distribution ratio (Rattus norvegicus [15])	AUC (Rattus norvegicus [16])	Ki [17] [µM]
COc1ccc(S(=O)(=O)Nc2cc(Br)cc(F)c2Br)cc1N1CCNCC1	> 7.94	> 6.31	> 10	> 5.01	14	65	> 10	> 7.94	> 5.01	> 5.01	> 5.01	> 3.98	> 10	> 3.98	> 3.98				
COc1ccc(S(=O)(=O)Nc2cc(Cl)cc(Cl)c2)cc1N1CCNCC1					4											51	0.02	450 uM min uM-1	0.000631
